Source: PubChem BioAssay (Broad Institute)
Vif imaging: HIV Vif self-association inhibitors, primary screen, imaging, HEK293T, single point. HEK293T cells, Vif self-association by quenched fluorescence, 24 h. inhibition, % at 7.49 µM. 340,000 tested, 0.35% active. AID 602346, 2012; in the data active = inhibition above about 50%, passing the limit was not always enough
FGF22 binding: binders of human FGF22 protein, primary screen, FGF22 synaptogenesis inhibitor project, biophysical, thermal shift, single point; Fibroblast growth factor 22 (Homo sapiens), Q9HCT0; recombinant FGF22 thermal shift, SYPRO orange fluorescence; percent of sucrose octasulfate shift, DMSO zero; activity (Tm shift, normalised), % at 9.99 µM; 340,000 tested, 1.5% active;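 active = mean Tm shift, scaled 0 neutral to 100 positive control, at about 1.3% or above, every replicate too, limit read from the data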
Target sequence (Q9HCT0 whole entry, looked up): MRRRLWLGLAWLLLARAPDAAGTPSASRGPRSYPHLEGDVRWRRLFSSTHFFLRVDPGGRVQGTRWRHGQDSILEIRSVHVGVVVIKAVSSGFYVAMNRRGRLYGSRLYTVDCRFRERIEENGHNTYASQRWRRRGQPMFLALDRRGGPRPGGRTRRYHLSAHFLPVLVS
rRNA inh HTS: reduced GFP signal of wild-type E. coli, primary screen, bacterial rRNA inhibitor project, GFP/RFP fluorescence, OD600, single point; AID 720706, 2013; E. coli WT GFP vs humanized-ribosome RFP mutants, 24 h; hits give low values; DMSO median 0, no signal -100; 350,000 tested, 1.6% active; GFP signal change (wild-type ribosome), % (concentration not given with the values);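 active = significant combined selectivity score with lowered wild-type GFP, culture density cut under 30%, mutant RFP and density less affected; inactive = any of these conditions unmet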
Cneo AK release: Cryptococcus neoformans cell lysis inducers, primary screen, AK release luminescence, single concentration. C. neoformans lysis, adenylate kinase release luminescence, 4 h; normalised: neutral wells 0, clomiphene wells 100. lysis activity, % at 15 µM. 360,000 tested, 0.2% active;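 active = mean lysis activity across replicates of at least 80%, whatever share of replicates individually reach that level; inactive = mean lysis activity below 80%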
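Material – Cryptococcus neoformans yeast cells · Quantity – 5 × 10^6 yeast cells/mL · Buffer or medium – YPD medium · Compound – single dose · Timing – 4 h static compound exposure, 37 °C, read 1 h post-reagent · Signal – adenylate kinase release luminescence · Read-out basis – lysis from increased AK signal · Benchmarks – Clomiphene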
PglD inh: C. jejuni PglD acetyltransferase inhibitors, primary screen, biochemical, DTNB colorimetric, single point. AID 602405, 2012. purified PglD enzyme, DTNB colorimetric CoA detection. 360,000 tested, 0.098% active. inhibition, % at 12.5 µM; in the data active = inhibition above about 16%, passing the limit was not always enough
PGC1a acetyl inh: inhibitors of PGC1a acetylation signal, primary screen, cell-based, U2OS, AlphaScreen, inhibitor mode; inhibition, % at 15.6 µM; AlphaScreen anti-acetyl-lysine; with virally co-expressed GCN5 acetyltransferase; 350,000 tested, 0.17% active;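 active = every replicate shows inhibition of at least 40%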;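 note: 0% = neutral control wells and 100% = positive control wells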
* = called active by the depositor; / = no result given. Compounds with a hit are over-represented: about 2.9% of the library has one in this group of screens.

SMILES | Vif imaging | FGF22 binding | rRNA inh HTS | Cneo AK release | PglD inh | PGC1a acetyl inh
C=CCOc1ccccc1CNCCCN1CCOCC1 | 12 | / | / | 3 | 3 | 1
CCCCC[C@@H](/C=C/C1C(=O)C=C[C@H]1C/C=C\CCCC(=O)OC)OC(C)=O (stereo partly drawn) | / | -1 | -23* | -3 | 2 | -12
Cc1cccc(N2CCN(C(=O)c3ccccn3)CC2C)c1 (stereo not drawn) | 8 | 43* | / | / | / | /
CCN(CC)c1ccc(NC2=C(Cl)C(=O)c3ccccc3C2=O)cc1 | 10 | / | / | -7 | 1 | 68*
CNC(=O)c1ccc(NC(=O)/C=C/c2cccc(F)c2)cc1 | -1 | 44* | 14 | / | / | /
O=S1(=O)N[C@@H](Cc2ccccc2)COc2cccc(N3CCC[C@H]3CO)c21 | / | 0 | -27* | / | / | /
C[C@H](CO)N1C[C@H](C)[C@H](CN(C)CC2CCOCC2)Oc2ncc(-c3cccc(F)c3)cc2C1=O | / | 0 | 5 | 60 | 0 | 7
Cc1ccc(C(=O)OCC(=O)NCCc2ccc(S(N)(=O)=O)cc2)o1 | -8 | 43* | 7 | 0 | 5 | 7
CSc1nc(C)c(C(=O)Nc2ccccc2)c(C)c1C#N | / | 0 | -21* | 3 | -3 | 4
COc1cccc(-c2cn(CC[C@@H]3CC[C@H](NC(C)=O)[C@@H](CO)O3)nn2)c1 | / | -1 | 3 | 94* | 1 | -5
CC(=O)N1[C@@H](CO)[C@@H]2c3ccccc3N(S(=O)(=O)c3ccc(F)cc3)C[C@@H]21 | / | / | -1 | 1 | -1 | 7
COCC(=O)Nc1ccc2c(c1)OC[C@@H](C)N(C(=O)Cc1cccnc1)C[C@H](C)[C@H](OC)CN(C)C2=O | / | 0 | 0 | 12 | -1 | -2
Cc1cc(C)c(S(=O)(=O)NCCOc2ccccc2)c(C)c1-n1cnnn1 | 5 | 0 | -18* | 11 | -8 | 6
O=C(NCC[C@H]1CC[C@@H](NC(=O)c2cccnc2)[C@H](CO)O1)Nc1ccc(Cl)cc1 | / | 0 | 0 | 3 | -1 | -4
Cc1ccc(NC(=O)Nc2ccc(F)cc2)cc1Cl | -14 | 43* | -33 | -1 | 9 | 9
CC(C)CC#Cc1ccc2c(c1)O[C@@H](CN(C)C(=O)Cc1ccccc1)[C@H](C)CN([C@H](C)CO)S2(=O)=O | / | -1 | -7 | 0 | 2 | 8
O=C(NCCCCNC(=O)c1ccccn1)c1ccccn1 | -6 | 43* | 11 | -2 | 4 | /
COc1ccc(-c2cc(C(F)(F)F)nc(S(=O)(=O)CCCC(=O)Nc3cccnc3Cl)n2)cc1OC | 115* | 42 | 12 | / | / | /
COc1cc(OC)c(C(=O)C=Cc2ccc(OC)c(OC)c2)c(OC)c1 | 2 | 0 | -11* | 2 | -7 | 19
Cc1c(NC(=O)CSc2ccc(Cl)cc2)c(=O)n(-c2ccccc2)n1C | -4 | 44* | 3 | / | / | /
N#Cc1c2n(c3c(=O)n(Cc4ccc(Cl)cc4)cnc13)CCCCC2 | 13 | / | / | 4 | 5 | 2
COc1cc(CNc2ncc(-c3ccc(Cl)cc3)n2C)cc(OC)c1OC | 4 | 0 | 14 | -2 | 13 | /
Cc1cc(C)cc(N(CC(=O)O)S(=O)(=O)c2c(C)noc2C)c1 | -18 | 0 | 8 | -2 | 1 | 0
C/C=C/c1ccc([C@@H]2[C@H](CO)N3C(=O)CN(C(=O)Nc4ccccc4F)C[C@@H]23)cc1 | / | 0 | 0 | / | / | 3
CN1c2ccccc2C(C)(C)[C@]12C=Cc1cc(O)ccc1O2 | 74* | / | / | -1 | -5 | /
SMILES | Vif imaging | FGF22 binding | rRNA inh HTS | Cneo AK release | PglD inh | PGC1a acetyl inh
N#C/C(=C\c1ccc2c(c1)OCO2)C(=O)NCc1ccco1 | -8 | 0 | 7 | / | / | /
CCOC(=O)Cc1csc(NC(=O)c2cc(C)cc(C)c2)n1 | -11 | 0 | -25* | 1 | 5 | -4
CC(On1nnc2ccccc21)C(=O)N1CCN(Cc2ccccc2)CC1 (stereo not drawn) | 18 | 43* | 5 | -1 | -2 | /
COc1ccc(NC(=O)Nc2ccccn2)cc1OC | -2 | 0 | -8 | / | / | /
Cn1c(=O)c2nc(-c3ccccc3)c(-c3ccccc3)nc2n(C)c1=O | 1 | 0 | -20* | / | / | 6
O=C(NN1C(=O)/C(=C/c2ccc(O)c([N+](=O)[O-])c2)SC1=S)c1ccccc1Cl | 6 | / | -22* | / | / | 1
COc1cccc(C(C(=O)NC2CCCCC2)N(C(=O)c2cccs2)c2ccc3c(c2)OCO3)c1 (stereo not drawn) | -1 | 44* | 9 | / | / | /
Cc1sc(NC(=S)NC(=O)CCc2ccccc2)c(C(N)=O)c1C | 125* | 0 | -3 | / | / | /
C[C@H](CO)N1C[C@H](C)[C@H](CN(C)C(=O)Nc2ccc(F)cc2)Oc2ccc(NC(=O)c3ccncc3)cc2C1=O | / | 0 | 4 | -2 | 3 | 0
CCN1C(=O)C(CC(=O)Nc2ccc(OC)cc2)N(CCN2CCOCC2)C1=S (stereo not drawn) | -3 | 0 | 13 | 6 | 1 | 14
CCCNC(=O)N1[C@H](CO)[C@H](c2ccccc2)[C@@H]1CNC(=O)c1ccc(F)cc1 | / | / | -8 | / | 1 | 13
O=C(Nc1ccc(Cl)cc1)Nc1csc([N+](=O)[O-])c1 | -24 | 0 | -47 | -4 | 0 | 11
O=C(CN(Cc1ccccc1Cl)S(=O)(=O)c1ccc(Cl)cc1)N/N=C/c1ccc(C(=O)O)cc1 | -7 | 1.5* | -41 | -2 | -199 | 2
CCC(=O)Nc1ccc2c(c1)C(=O)N(C)C[C@@H](OC)[C@H](C)CN(Cc1ccccn1)[C@@H](C)CO2 | / | 0 | -1 | -1 | 3 | 16
